{"source": "ChEMBL document CHEMBL3588826", "about": "“Chimeric derivatives of functionalized amino acids and α-aminoamides: compounds with anticonvulsant activity in seizure models and inhibitory actions on central, peripheral, and cardiac isoforms of voltage-gated sodium channels” (Bioorg Med Chem, 2015)", "key": {"[1]": {"biological_target": "Cytochrome P450 2D6 (Homo sapiens, UniProt P10635)", "sequence (P10635 whole entry)": "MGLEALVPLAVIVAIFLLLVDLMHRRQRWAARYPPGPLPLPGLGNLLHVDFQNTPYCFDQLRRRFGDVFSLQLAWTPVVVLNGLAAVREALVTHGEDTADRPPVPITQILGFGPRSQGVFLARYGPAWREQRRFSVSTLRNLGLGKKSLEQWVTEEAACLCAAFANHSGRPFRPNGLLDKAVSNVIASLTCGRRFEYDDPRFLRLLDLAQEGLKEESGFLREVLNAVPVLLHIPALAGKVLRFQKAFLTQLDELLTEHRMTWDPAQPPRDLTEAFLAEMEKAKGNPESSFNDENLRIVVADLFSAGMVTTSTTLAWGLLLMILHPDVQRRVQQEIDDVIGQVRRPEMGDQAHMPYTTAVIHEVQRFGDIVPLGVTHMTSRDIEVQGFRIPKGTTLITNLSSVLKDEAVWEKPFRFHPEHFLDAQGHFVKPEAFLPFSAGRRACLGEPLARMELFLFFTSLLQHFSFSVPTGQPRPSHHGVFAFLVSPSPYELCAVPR", "experiment": "Inhibition of human CYP2D6 at 10 uM", "type": "ADME", "how_it_was_run": "(§1)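 Test compound at 10 μM against a human CYP450 panel (CYP1A2, 2B6, 2C8, 2C9, 2C19, 2D6, 3A4/5). Direct inhibition was measured, and time-dependent inhibition was measured after a 30-min preincubation.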"}, "[2]": {"system": "Rattus norvegicus", "experiment": "Toxicity in po dosed Sprague-Dawley rat assessed as changes in body weight administered via gavage", "type": "organism-based", "details": "in vivo"}, "[3]": {"system": "CAD", "experiment": "Inhibition of voltage-gated sodium channel in mouse CAD cells assessed as half-maximal voltage for steady state fast-inactivation at 10 uM by whole cell patch-clamp electrophysiology (reference value: -69.1 +/-3.6 mV)", "type": "cell-based", "how_it_was_run": "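CAD cells, whole-cell voltage clamp at room temperature. Prepulses from −120 to −10 mV in 10 mV steps for 500 ms, then a 0 mV, 20 ms test pulse. V1/2 from single-Boltzmann fits to individual cells, averaged (mean ± SEM). Compared with 0.1% DMSO by Student's t-test.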"}, "[4]": {"experiment": "Behavioural toxicity in ip dosed albino Sprague-Dawley rat measured at 2 hrs", "type": "organism-based", "details": "in vivo"}, "[5]": {"system": "Rattus norvegicus", "experiment": "Toxicity in po dosed Sprague-Dawley rat assessed as changes in respiratory rate administered via gavage", "type": "organism-based", "details": "in vivo", "how_it_was_run": "(§2)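 Non-GLP 7-day repeated-dose study in female Sprague-Dawley rats given oral gavage at 20, 60 and 180 mg/kg/day. Endpoints were weight bearing, gait coordination, respiratory rate, relative organ weights, clinical chemistry and gross pathology, with NOAEL determined.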"}, "[6]": {"system": "Rattus norvegicus", "experiment": "Anticonvulsant activity in ip dosed albino Sprague-Dawley rat measured at 2 hrs by maximal electroshock seizure test", "type": "functional", "how_it_was_run": "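Screened under the NIH Anticonvulsant Screening Program in male rodents, with mice and rats dosed ip and rats also dosed po. Maximal electroshock (MES) and 6 Hz (32 mA) psychomotor seizure tests were run.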"}, "[7]": {"system": "Rattus norvegicus", "experiment": "Toxicity in po dosed Sprague-Dawley rat assessed as changes in clinical chemistry parameters administered via gavage", "type": "organism-based", "details": "in vivo", "how_it_was_run": "as §2"}, "[8]": {"experiment": "Ratio of drug level in brain to plasma in Sprague-Dawley rat at 5 mg/kg, iv and 20 mg/kg, po measured after 6 hrs", "type": "ADME, organism-based", "details": "read-out: BPR", "how_it_was_run": "(§3)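 Pharmacokinetics in Sprague-Dawley rats given a single iv dose of 5 mg/kg or an oral dose of 20 mg/kg.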"}, "[9]": {"biological_target": "Sodium channel protein type 9 subunit alpha (Homo sapiens) (UniProt Q15858)", "sequence (Q15858 whole entry, looked up)": "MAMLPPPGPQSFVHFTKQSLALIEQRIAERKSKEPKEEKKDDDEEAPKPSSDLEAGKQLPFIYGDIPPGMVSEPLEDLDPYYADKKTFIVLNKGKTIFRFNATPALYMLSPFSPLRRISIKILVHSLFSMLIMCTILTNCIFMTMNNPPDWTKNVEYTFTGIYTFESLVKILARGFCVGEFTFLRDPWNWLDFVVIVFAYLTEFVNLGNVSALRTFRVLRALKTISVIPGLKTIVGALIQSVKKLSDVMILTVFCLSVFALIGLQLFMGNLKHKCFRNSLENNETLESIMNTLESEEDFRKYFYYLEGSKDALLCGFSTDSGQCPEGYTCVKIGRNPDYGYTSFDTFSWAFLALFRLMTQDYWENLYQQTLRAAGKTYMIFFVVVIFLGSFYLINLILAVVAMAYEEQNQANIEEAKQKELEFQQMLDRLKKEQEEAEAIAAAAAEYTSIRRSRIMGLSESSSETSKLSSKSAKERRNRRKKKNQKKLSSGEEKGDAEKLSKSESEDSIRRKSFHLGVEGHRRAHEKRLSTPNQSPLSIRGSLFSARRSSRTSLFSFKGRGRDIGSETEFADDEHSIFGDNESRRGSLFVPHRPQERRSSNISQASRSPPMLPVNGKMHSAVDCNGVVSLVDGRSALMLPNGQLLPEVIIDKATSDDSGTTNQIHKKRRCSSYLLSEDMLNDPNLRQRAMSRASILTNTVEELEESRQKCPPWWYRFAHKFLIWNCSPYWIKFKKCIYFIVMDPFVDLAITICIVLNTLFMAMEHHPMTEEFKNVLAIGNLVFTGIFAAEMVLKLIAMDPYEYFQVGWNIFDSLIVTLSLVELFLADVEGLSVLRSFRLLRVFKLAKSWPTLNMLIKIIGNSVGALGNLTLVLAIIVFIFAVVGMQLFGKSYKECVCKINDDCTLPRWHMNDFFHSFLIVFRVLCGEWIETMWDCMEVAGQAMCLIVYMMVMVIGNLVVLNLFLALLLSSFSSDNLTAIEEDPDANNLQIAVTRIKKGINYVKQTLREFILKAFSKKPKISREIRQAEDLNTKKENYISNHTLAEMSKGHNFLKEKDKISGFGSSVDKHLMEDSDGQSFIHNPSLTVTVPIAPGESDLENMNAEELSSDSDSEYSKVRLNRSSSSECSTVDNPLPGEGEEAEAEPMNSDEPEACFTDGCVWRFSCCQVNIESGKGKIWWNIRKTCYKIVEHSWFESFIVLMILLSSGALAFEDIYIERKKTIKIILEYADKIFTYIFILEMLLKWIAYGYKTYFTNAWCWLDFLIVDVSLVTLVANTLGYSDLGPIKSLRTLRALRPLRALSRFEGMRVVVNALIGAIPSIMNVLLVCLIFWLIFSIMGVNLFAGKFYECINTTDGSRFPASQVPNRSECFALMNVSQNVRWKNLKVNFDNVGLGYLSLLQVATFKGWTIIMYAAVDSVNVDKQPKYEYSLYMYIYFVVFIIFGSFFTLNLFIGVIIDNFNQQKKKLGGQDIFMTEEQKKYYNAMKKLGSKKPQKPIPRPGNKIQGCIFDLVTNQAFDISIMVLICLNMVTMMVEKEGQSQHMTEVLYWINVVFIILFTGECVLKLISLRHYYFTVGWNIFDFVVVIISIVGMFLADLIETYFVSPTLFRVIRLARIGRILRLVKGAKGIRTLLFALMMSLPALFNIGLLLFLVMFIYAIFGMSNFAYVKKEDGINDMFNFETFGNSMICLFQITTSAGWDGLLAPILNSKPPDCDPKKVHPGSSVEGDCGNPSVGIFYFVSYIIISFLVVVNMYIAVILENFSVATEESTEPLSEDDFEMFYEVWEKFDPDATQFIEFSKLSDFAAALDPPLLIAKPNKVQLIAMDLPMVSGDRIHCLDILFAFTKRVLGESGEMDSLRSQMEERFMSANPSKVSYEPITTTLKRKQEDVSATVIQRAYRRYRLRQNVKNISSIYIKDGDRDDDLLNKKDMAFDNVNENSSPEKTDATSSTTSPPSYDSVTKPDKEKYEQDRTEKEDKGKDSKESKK", "experiment": "Inhibition of human Nav1.7 expressed in HEK293 cells assessed as half-maximal voltage for steady state activation at 10 uM by whole cell patch-clamp electrophysiology (reference value: -27.13 +/-4.01 mV)", "type": "cell-based"}, "[10]": {"biological_target": "Cytochrome P450 2C9 (Homo sapiens, UniProt P11712)", "sequence (P11712 whole entry)": "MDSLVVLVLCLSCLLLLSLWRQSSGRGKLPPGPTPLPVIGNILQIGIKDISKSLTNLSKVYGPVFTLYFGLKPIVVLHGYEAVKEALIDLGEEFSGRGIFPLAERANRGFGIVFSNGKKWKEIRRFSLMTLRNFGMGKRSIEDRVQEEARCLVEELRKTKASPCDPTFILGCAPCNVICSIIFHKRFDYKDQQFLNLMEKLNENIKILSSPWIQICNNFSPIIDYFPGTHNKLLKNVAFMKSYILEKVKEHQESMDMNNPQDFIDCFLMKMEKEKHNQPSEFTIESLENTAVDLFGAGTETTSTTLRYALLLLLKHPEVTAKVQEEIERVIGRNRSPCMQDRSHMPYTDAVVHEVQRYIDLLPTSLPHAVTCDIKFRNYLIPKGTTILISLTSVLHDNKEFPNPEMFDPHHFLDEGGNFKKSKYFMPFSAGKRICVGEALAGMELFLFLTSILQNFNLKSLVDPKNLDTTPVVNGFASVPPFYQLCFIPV", "experiment": "Inhibition of human CYP2C9 at 10 uM", "type": "ADME", "how_it_was_run": "as §1"}, "[11]": {"biological_target": "Sodium channel protein type 3 subunit alpha (Rattus norvegicus) (UniProt P08104)", "sequence (P08104 whole entry)": "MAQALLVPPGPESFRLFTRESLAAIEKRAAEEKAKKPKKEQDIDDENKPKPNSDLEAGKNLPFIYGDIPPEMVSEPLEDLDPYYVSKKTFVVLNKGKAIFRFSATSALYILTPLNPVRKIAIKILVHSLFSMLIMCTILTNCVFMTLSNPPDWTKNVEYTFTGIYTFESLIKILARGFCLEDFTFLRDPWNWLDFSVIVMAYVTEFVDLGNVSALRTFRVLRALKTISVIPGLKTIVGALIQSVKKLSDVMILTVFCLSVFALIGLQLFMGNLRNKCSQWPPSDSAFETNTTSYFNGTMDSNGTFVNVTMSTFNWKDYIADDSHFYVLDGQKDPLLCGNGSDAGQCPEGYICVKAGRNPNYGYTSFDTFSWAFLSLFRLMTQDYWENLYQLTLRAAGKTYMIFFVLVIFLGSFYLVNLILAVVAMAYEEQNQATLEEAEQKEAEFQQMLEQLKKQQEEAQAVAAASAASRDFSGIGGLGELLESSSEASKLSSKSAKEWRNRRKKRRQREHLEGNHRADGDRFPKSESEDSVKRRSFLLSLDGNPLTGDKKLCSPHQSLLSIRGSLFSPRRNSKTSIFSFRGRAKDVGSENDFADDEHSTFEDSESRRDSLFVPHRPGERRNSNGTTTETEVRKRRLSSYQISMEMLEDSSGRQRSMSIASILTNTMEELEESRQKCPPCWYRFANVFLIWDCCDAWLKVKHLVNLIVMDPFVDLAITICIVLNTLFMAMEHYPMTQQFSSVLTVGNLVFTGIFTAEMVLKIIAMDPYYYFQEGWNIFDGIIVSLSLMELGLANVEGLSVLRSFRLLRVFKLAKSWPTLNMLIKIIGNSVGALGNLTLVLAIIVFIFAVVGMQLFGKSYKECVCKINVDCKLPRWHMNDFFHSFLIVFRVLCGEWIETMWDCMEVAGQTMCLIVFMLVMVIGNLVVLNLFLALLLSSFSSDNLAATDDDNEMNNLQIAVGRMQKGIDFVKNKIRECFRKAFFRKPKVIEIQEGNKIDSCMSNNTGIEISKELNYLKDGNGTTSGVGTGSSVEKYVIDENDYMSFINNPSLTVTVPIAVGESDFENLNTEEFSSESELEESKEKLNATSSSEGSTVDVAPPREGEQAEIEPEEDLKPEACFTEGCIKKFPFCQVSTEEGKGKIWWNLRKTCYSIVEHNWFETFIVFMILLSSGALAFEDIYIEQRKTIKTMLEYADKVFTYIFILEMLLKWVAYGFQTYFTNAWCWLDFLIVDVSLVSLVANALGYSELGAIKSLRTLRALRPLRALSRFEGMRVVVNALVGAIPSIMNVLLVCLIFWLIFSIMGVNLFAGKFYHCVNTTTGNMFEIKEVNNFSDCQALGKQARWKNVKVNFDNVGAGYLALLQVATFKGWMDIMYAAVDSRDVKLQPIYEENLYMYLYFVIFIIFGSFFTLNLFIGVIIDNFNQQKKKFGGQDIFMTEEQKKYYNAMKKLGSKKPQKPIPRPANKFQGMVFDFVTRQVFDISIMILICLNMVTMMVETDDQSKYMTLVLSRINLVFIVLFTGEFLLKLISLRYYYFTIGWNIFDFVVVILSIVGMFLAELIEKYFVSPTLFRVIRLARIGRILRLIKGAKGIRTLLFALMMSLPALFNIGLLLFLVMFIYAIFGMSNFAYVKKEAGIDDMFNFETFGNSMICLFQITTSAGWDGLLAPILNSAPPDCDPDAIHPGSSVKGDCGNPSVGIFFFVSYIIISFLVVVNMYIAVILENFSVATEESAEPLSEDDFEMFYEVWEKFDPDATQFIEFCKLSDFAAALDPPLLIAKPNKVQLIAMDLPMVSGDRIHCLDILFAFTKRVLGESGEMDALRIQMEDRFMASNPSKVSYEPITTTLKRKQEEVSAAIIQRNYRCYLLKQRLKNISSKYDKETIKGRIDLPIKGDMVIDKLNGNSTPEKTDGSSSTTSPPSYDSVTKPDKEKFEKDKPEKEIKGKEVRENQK", "experiment": "Inhibition of rat Nav1.3 expressed in HEK293 cells assessed as half-maximal voltage for steady state activation at 10 uM by whole cell patch-clamp electrophysiology (reference value: -29.62 +/-3.59 mV)", "type": "cell-based"}, "[12]": {"species": "Rattus norvegicus", "experiment": "Effect on steady state activation of voltage-gated sodium channel in rat embryonic cortical neurons at 10 uM by whole cell patch-clamp electrophysiology", "how_it_was_run": "(§4)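 Rat embryonic day 19 cortical neurons, cultured 7–10 days, were whole-cell voltage-clamped at room temperature with 1–2 MΩ electrodes, with compound at 10 μM and 0.1% DMSO as control. Fast inactivation: 500 ms prepulses, then a test pulse. Activation: conductance G = I/(Vm − Vrev). V1/2 and k came from Boltzmann fits to individual cells, averaged (mean ± SEM), 5–7 cells per condition.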"}, "[13]": {"species": "Rattus norvegicus", "experiment": "Effect on steady state fast-inactivation of voltage-gated sodium channel in rat embryonic cortical neurons at 10 uM by whole cell patch-clamp electrophysiology", "how_it_was_run": "as §4"}, "[14]": {"system": "Mus musculus", "experiment": "Anticonvulsant activity in ip dosed albino Carworth Farms No. 1 mouse measured at 0.25 hrs by 6Hz (32 mA) psychomotor seizure test", "type": "functional", "details": "Carworth Farms No. 1, ip", "how_it_was_run": "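Screened under the NIH anticonvulsant program in male albino Carworth Farms No. 1 mice (ip) and male albino Sprague-Dawley rats (ip or oral). Protection tested by maximal electroshock or 6 Hz (32 mA) psychomotor stimulation.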"}, "[15]": {"system": "CAD", "experiment": "Inhibition of voltage-gated sodium channel in mouse CAD cells assessed as transition of channels to slow-inactivated state by whole cell patch-clamp electrophysiology", "type": "cell-based", "how_it_was_run": "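CAD cells were grown in Ham's F12/DMEM with 10% FBS at 37 °C and 5% CO2, then recorded by whole-cell voltage clamp at room temperature. A concentration range of compound was tested versus 0.1% DMSO. Slow inactivation was measured at −50 and +20 mV, and IC50 was derived from concentration-response curves.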"}, "[16]": {"biological_target": "Sodium channel protein type 1 subunit alpha (Homo sapiens) (UniProt P35498)", "experiment": "Inhibition of human Nav1.1 expressed in HEK293 cells assessed as half-maximal voltage for steady state activation at 10 uM by whole cell patch-clamp electrophysiology (reference value: -24.69 +/-1.52 mV)", "type": "cell-based"}, "[17]": {"system": "Rattus norvegicus", "experiment": "Toxicity in po dosed Sprague-Dawley rat assessed as adverse effects administered via gavage", "type": "organism-based", "details": "in vivo", "how_it_was_run": "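Non-GLP 7-day repeated-dose study in female Sprague-Dawley rats, given by oral gavage at 20, 60 and 180 mg/kg/day. Endpoints: weight bearing, gait coordination, respiratory rate, relative organ weights, clinical chemistry and gross pathology, giving a NOAEL. The ratio divides the NOAEL by the oral MES ED50.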"}, "[18]": {"biological_target": "Sodium channel protein type 5 subunit alpha (Homo sapiens, UniProt Q14524)", "experiment": "Inhibition of human Nav1.5 expressed in HEK293 cells assessed as transition of channels to slow-inactivated state at 10 uM measured at -50 mV by whole cell patch-clamp electrophysiology", "type": "cell-based", "details": "hek293, 10 µM", "how_it_was_run": "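HEK293 cells stably expressing hNav1.1, rNav1.3, hNav1.7 or hNav1.5 were grown in DMEM with 10% FBS. Recordings were whole-cell voltage clamp at room temperature, with 10 μM compound versus 0.1% DMSO. Slow inactivation at −50 mV was calculated as 1 minus normalized peak INa. Nav1.5 used hyperpolarized protocols. Data are from 5–6 cells.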"}, "[19]": {"experiment": "Half life in Sprague-Dawley rat at 20 mg/kg, po", "type": "ADME, organism-based", "details": "in vivo", "how_it_was_run": "as §3"}, "[20]": {"biological_target": "Sodium channel protein type 9 subunit alpha (Homo sapiens) (UniProt Q15858)", "experiment": "Frequency-dependent inhibition of human Nav1.7 expressed in HEK293 cells assessed as current amplitude at 10 uM by whole cell patch-clamp electrophysiology", "type": "cell-based", "how_it_was_run": "(§5)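 Stable HEK293 lines expressing hNav1.1, rNav1.3, hNav1.7 or hNav1.5 were recorded by whole-cell voltage clamp at room temperature, with 10 μM compound versus 0.1% DMSO. A 30-pulse train was applied, and the read-out was the fraction of current remaining at the last pulse normalized to the first. Nav1.5 used hyperpolarized protocols.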"}, "[21]": {"experiment": "Protective index, ratio of TD50 for neurotoxicity in ip dosed albino Carworth Farms No. 1 mouse to ED50 for anticonvulsant activity in ip dosed MES albino Carworth Farms No. 1 mouse model", "type": "toxicity, organism-based", "details": "in vivo, read-out: Ratio TD50/ED50", "how_it_was_run": "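Male albino Carworth Farms No. 1 mice were dosed ip. Protective index = TD50/ED50, the ED50 taken from the ip maximal electroshock test.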"}, "[22]": {"biological_target": "Sodium channel protein type 1 subunit alpha (Homo sapiens) (UniProt P35498)", "experiment": "Frequency-dependent inhibition of human Nav1.1 expressed in HEK293 cells assessed as current amplitude at 10 uM by whole cell patch-clamp electrophysiology", "type": "cell-based", "how_it_was_run": "as §5"}}, "note": "The source made the active and inactive calls. No cut-off for these calls is given here.", "data": [{"smiles": "COC[C@@H](NC(C)=O)C(=O)NCc1ccc(Oc2cccc(OC(F)(F)F)c2)cc1", "values": [{"measurement": "inhibition (INH)", "setting": "[1]", "result": "Not Active"}, {"measurement": "Activity", "setting": "[2]", "result": "Toxic"}, {"measurement": "V1/2", "setting": "[3]", "result": -84.6, "unit": "mV"}, {"measurement": "TD50 at 2 h", "setting": "[4]", "result": 54, "unit": "mg/kg"}, {"measurement": "Activity", "setting": "[5]", "result": "Toxic"}, {"measurement": "ED50", "setting": "[6]", "result": 5.7, "unit": "mg/kg"}, {"measurement": "Activity", "setting": "[7]", "result": "Toxic"}, {"measurement": "Kp at 6 h", "setting": "[8]", "result": 1.2}, {"measurement": "V1/2", "setting": "[9]", "result": -25, "unit": "mV"}, {"measurement": "inhibition (INH)", "setting": "[10]", "result": "Not Active"}, {"measurement": "V1/2", "setting": "[11]", "result": -32.5, "unit": "mV"}, {"measurement": "Activity", "setting": "[12]", "result": "inactive"}, {"measurement": "Activity", "setting": "[13]", "result": "inactive"}, {"measurement": "ED50", "setting": "[14]", "result": 15, "unit": "mg/kg"}, {"measurement": "inhibition", "setting": "[15]", "result": "Dose-dependent effect"}, {"measurement": "V1/2", "setting": "[16]", "result": -24.4, "unit": "mV"}, {"measurement": "NOAEL", "setting": "[17]", "result": 60, "unit": "mg/kg/day"}, {"measurement": "inhibition (INH)", "setting": "[18]", "result": "Active"}, {"measurement": "half-life", "setting": "[19]", "result": 4.63, "unit": "h"}, {"measurement": "inhibition", "setting": "[20]", "result": "inactive"}, {"measurement": "selectivity ratio", "setting": "[21]", "result": 6.2}, {"measurement": "inhibition", "setting": "[22]", "result": "inactive"}]}]}
